Results pooled from the literature.
Protocols differ between the studies behind these lines.
ABL1 M351T phosphorylated: Tyrosine-protein kinase ABL1, phosphorylated (ABL1, Homo sapiens, UniProt P00519, M351T)
ABL1 F317L phosphorylated: Tyrosine-protein kinase ABL1, phosphorylated (ABL1, Homo sapiens, UniProt P00519, F317L)
ABL1 T315I phosphorylated: Tyrosine-protein kinase ABL1, phosphorylated (ABL1, Homo sapiens, UniProt P00519, T315I)
ABL1 E255K phosphorylated: Tyrosine-protein kinase ABL1, phosphorylated (ABL1, Homo sapiens, UniProt P00519, E255K)
ABL1 F317I non-phosphorylated: Tyrosine-protein kinase ABL1, non-phosphorylated (ABL1, Homo sapiens, UniProt P00519, F317I)
ABL1 E255K: Tyrosine-protein kinase ABL1 (ABL1, Homo sapiens, UniProt P00519, E255K)

COc1cnc(Nc2cccc(S(N)(=O)=O)c2)nc1N1CCN(c2ccccc2)C(=O)C1
remaining binding (ABL1 M351T phosphorylated; binding; competition with immobilised ligand; 1 µM): 84%

O=C(Nc1c[nH]nc1C(=O)NC1CCNCC1)c1cc(F)cc(F)c1
remaining binding (ABL1 F317L phosphorylated; binding; competition with immobilised ligand; 1 µM): 100%

N[C@H]1CCN(c2nccc(-c3cnn4ncccc34)n2)C1
remaining binding (Tyrosine-protein kinase ABL1 (ABL1, Homo sapiens, UniProt P00519, H396P); binding; 1 µM): 58%

O=C(c1ccc(Nc2nccc(-c3cc4ccccc4s3)n2)cc1)N1CCC(N2CCCC2)CC1
remaining binding (ABL1 T315I phosphorylated; binding; competition with immobilised ligand; 1 µM): 14%

O=C(NC[C@@H]1[C@H]2CN(C(=O)OCc3cc(C(F)(F)F)cc(C(F)(F)F)c3)C[C@@H]12)c1ccc2[nH]nnc2c1
remaining binding (ABL1 E255K phosphorylated; binding; competition with immobilised ligand; 1 µM): 92%

Nc1ncc2c(n1)-c1c([nH]c3ccc(C#CC4CC4)cc13)CCCC2
remaining binding (ABL1 E255K phosphorylated; binding; competition with immobilised ligand; 1 µM): 100%

CNC(=O)[C@@H]1CC[C@@H](n2c(-c3ccc4cnccc4c3)nc3ccc(C(=O)NCc4cccc(C(N)=O)c4)cc32)C1
remaining binding (ABL1 F317L phosphorylated; binding; competition with immobilised ligand; 1 µM): 95%

C[C@@H](c1ccc(-n2cnc3c(N)ncnc32)cc1)N1CCc2nn(C)c(Cc3ccccc3)c2C1=O
remaining binding (ABL1 F317I non-phosphorylated; binding; competition with immobilised ligand; 0.1 µM): 40%

CCN1CCN(Cc2ccc(C(=O)Nc3ccc(C)c(Oc4ccc5c(c4)CC(=O)N5)c3)cc2C(F)(F)F)CC1
remaining binding (Tyrosine-protein kinase ABL1, phosphorylated (ABL1, Homo sapiens, UniProt P00519, H396P); binding; competition with immobilised ligand; 1 µM): 62%

CS(=O)(=O)c1cc(C2(NC(=O)c3cncc4c3cnn4-c3ccc(F)cc3)CC2)ccn1
remaining binding (ABL1 M351T phosphorylated; cell-free assay; competition with immobilised ligand; 1 µM): 92%

O=C(c1ccc(Nc2ncc(Cl)c(-c3ccc(Cl)s3)n2)cc1)N1CCC(N2CCCC2)CC1
remaining binding (ABL1 M351T phosphorylated; binding; competition with immobilised ligand; 1 µM): 4.7%

COc1ncc2cc3ccccc3nc2c1C#N
remaining binding (ABL1 F317I non-phosphorylated; cell-free assay; competition with immobilised ligand; 5 µM): 96%

O=C(N1CCS(=O)(=O)CC1)N1C[C@H](c2ccc(OC(F)(F)F)cc2)C[C@H](c2nc(C3CC3)no2)C1
remaining binding (Tyrosine-protein kinase ABL1, non-phosphorylated (ABL1, Homo sapiens, UniProt P00519, T315I); cell-free assay; competition with immobilised ligand; 1 µM): 92%

CN(c1nccc(-c2cnn3ncccc23)n1)C1CC1
remaining binding (ABL1 E255K; binding; 1 µM): 100%

O=C(NCCCN1CCOCC1)c1ccc(Nc2ncc(Cl)c(-c3ccc(Cl)s3)n2)cc1
remaining binding (ABL1 T315I phosphorylated; binding; competition with immobilised ligand; 1 µM): 2.5%

O=C(NCC1CCOCC1)c1n[nH]cc1NC(=O)c1c(F)cccc1F
remaining binding (ABL1 T315I phosphorylated; binding; competition with immobilised ligand; 1 µM): 91%

CCOC(=O)c1cc2cc(-c3cc(C(=O)NCc4ccc(C(=O)O)cc4)nn3C)ccc2[nH]1
remaining binding (ABL1 T315I phosphorylated; cell-free assay; competition with immobilised ligand; 0.1 µM): 92%

CN(C)c1ncc(F)c(-c2cnn3ncccc23)n1
remaining binding (ABL1 E255K; binding; 1 µM): 66%

CC(=O)Nc1c(C(C)=O)c(=O)n(C)c2nc(-c3ccc(Cl)cc3Cl)c(-c3ccc(Cl)cc3)cc12
remaining binding (ABL1 F317I non-phosphorylated; binding; competition with immobilised ligand; 1 µM): 77%

Cc1cnc(Nc2ccc(C(=O)N3CCC(N4CCCC4)CC3)cc2)nc1-c1cc2ccccc2s1
remaining binding (ABL1 F317L phosphorylated; binding; competition with immobilised ligand; 1 µM): 21%

C[C@@H]1CCN(c2nccc(-c3cnn4ncccc34)n2)C1
remaining binding (Tyrosine-protein kinase ABL1 (ABL1, Homo sapiens, UniProt P00519, Q252H); binding; 1 µM): 81%

O=C(Nc1cnc(Oc2ccc(F)cc2)nc1)N1CCc2ncccc2[C@@H]1c1ccc(F)cc1
remaining binding (Tyrosine-protein kinase ABL1, phosphorylated (ABL1, Homo sapiens, UniProt P00519); cell-free assay; competition with immobilised ligand; 1 µM): 94%
